Measurements from different studies.
Compare with care: the assays were run in different laboratories.

Structure (SMILES)	test system	conditions	endpoint	value
COc1nc(-c2cccc(-c3ccccc3)c2C)ccc1CNCCNC(=O)CCCCCCCCCCC(=O)N1CCN(CCNC(=O)c2cc3c(=O)n4cccc(C)c4nc3n(CCc3cccs3)c2=N)CC1	male Sprague-Dawley rat, plasma	intraperitoneal, 4 mg/kg	AUC(0-t)	2440 ng·h/mL
CCOCC(=O)N1CCC[C@H](C(=O)NCc2nc(-c3ccc(C)nc3)cs2)C1	male Sprague-Dawley rat, plasma	oral, 3 mg/kg	AUC	32 µM·h
C=C(CC(=O)OCc1oc(=O)oc1C)C(=O)O	PAMPA	10 µM, 4 h	Papp	~15 ×10⁻⁶ cm/s
C[C@H]1Oc2cc(cnc2N)-c2c(nn(C)c2C#N)CN(C)C(=O)c2ccc(F)cc21	male Sprague-Dawley rat, plasma	oral, 5 mg/kg, single dose	AUC(0-inf)	1870 ng·h/mL
NCCOCC(=O)N1CCC[C@H](C(=O)NCc2nc(-c3ccc(C(F)(F)F)cc3)cs2)C1	male Sprague-Dawley rat, plasma	oral, 3 mg/kg	AUC	0.071 µM·h
Cc1c(S(=O)(=O)N2CCn3nccc3C2)cc(C(=O)NCc2c(F)ccnc2N2CCCC2)n1C	PAMPA		Papp	16.8 ×10⁻⁶ cm/s
CN(C)C(=O)c1cc2cnc(Nc3ccc(N4CCNCC4)cn3)nc2n1C1CCCC1	male Sprague-Dawley rat, plasma	intraperitoneal, 100 mg/kg	AUC	12200 ng·h/mL
CCOCC(=O)N1CCC[C@H](C(=O)NCc2nc(-c3ccc(C#N)nc3)cs2)C1	male Sprague-Dawley rat, plasma	oral, 3 mg/kg	AUC	21 µM·h
C=C(CC(=O)OCOC(=O)OC(C)C)C(=O)OCOC(=O)OC(C)C	PAMPA	10 µM, 4 h, pH 7.4	Papp	> 10 ×10⁻⁶ cm/s
